Entries after “also recorded” stand apart in the source; their conditions may differ.

The values below come from article PMC3321063 (Bioorganic & medicinal chemistry letters, 2012).

The target of one data set is PS1-NTF (Homo sapiens, UniProt P49768). The class given is binding. Particulars: HeLa membranes; for PS1-NTF photolabeling: irradiation ~350 nm. The gist of the method: (§1)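 HeLa membranes (800 μg/1.2 mL PBS) incubated 1 h at 37 °C with clickable photoprobe (20 nM) with or without competing GSI (1 μM), then irradiated at ~350 nm for 30 min at 4 °C and pelleted. Click reaction in PBS: TCEP 1.0 mM, CuSO4 1.0 mM, TBTA 0.1 mM, biotin-azide 0.1 mM, 1 h RT with agitation. Pelleted membranes solubilized in RIPA, streptavidin-enriched, SDS-PAGE, Western blot.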

Data set [1] addresses T1, signal peptide peptidase (SPP) (Homo sapiens, UniProt Q8TCT9).
T1 sequence (Q8TCT9 1-377): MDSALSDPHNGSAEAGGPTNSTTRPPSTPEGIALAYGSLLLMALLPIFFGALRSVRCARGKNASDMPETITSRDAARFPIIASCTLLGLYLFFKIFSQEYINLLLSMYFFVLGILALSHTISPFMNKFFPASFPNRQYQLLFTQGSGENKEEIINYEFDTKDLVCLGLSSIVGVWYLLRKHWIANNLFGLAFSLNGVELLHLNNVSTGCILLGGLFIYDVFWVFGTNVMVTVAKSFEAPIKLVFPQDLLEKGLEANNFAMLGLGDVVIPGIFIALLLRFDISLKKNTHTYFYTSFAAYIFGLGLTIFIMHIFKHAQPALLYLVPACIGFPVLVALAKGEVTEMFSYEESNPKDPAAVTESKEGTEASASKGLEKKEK
The data set is classed as binding. To be noted: HeLa membranes, probe 20 nM. The gist of the method: as §1

The test system of data set [2] is intracellular γ-secretase. To be noted: previous studies; cited from earlier work.
The next data set deals with PS1-CTF (Homo sapiens, UniProt P49768). The class given is binding. Particulars: HeLa membranes, probe 20 nM. The procedure, abridged:
as §1

As for `C#CCCCCNC(=O)[C@H](Cc1ccccc1)NC(=O)[C@H](CC(C)C)NC(=O)[C@H](Cc1ccccc1)C[C@@H](O)[C@H](Cc1ccccc1)NC(=O)c1ccc(C(=O)c2ccccc2)cc1` [compound 4], the “labeling efficiency of PS1-NTF relative to 2 (fold less)” value at PS1-NTF (probe 20 nM, after click reaction with biotin-azide) is on record as 2–3 fold. Moreover, the PS1-NTF photolabeling result on PS1-NTF (probe 20 nM) was “efficient PS1-NTF photolabeling; also recorded: strongly labeled PS1-NTF vs. CTF”. In addition, in data set [1], the SPP photolabeling result is recorded as “minimal labeling of SPP”.
`CC(C)C[C@H](NC(=O)[C@H](Cc1ccccc1)C[C@@H](O)[C@H](Cc1ccccc1)NC(=O)c1ccc(C(=O)c2ccccc2)cc1)C(=O)N[C@@H](Cc1ccccc1)C(=O)NCCCCCNC(=O)CCCC[C@@H]1SC[C@@H]2NC(=O)N[C@@H]21` [compound 2]: the “cell penetration (plasma membrane, access to intracellular γ-secretase)” value in data set [2] is listed as “cannot”.
Take `CC(C)C[C@H](NC(=O)[C@H](Cc1ccccc1)C[C@@H](O)[C@H](Cc1ccccc1)NC(=O)OC(C)(C)C)C(=O)N[C@@H](Cc1ccccc1)C(N)=O` [compound 1, reference compound]: the “blocking of PS1-NTF labeling by competitor” value at PS1-NTF (competitor 1 μM, probe 2 or 4) was “PS1-NTF labeling was blocked”.
Take `C#CCCCCNC(=O)[C@H](Cc1ccc(C(=O)c2ccccc2)cc1)NC(=O)[C@H](CC(C)C)NC(=O)[C@H](Cc1ccccc1)C[C@@H](O)[C@H](Cc1ccccc1)NC(=O)OC(C)(C)C` [compound 5]: the PS1-CTF photolabeling result on PS1-CTF was “expected preference for PS1-CTF”. Besides, at PS1-NTF (probe 20 nM), the PS1-NTF photolabeling result is “minimal PS1-NTF labeling”. For the same compound, the SPP photolabeling entry in data set [1] is “significant labeling of SPP”.
